In ChEMBL document CHEMBL5058577, “EUbOPEN Chemogenomics Library 2 (Multiplex)” (2022):

Tested on: HEK-293T
Test: Multiplex assay against HEK293T
Assay type: toxicity, cell-based
Conditions: human
Method in brief: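 Live cells were stained at seeding with Hoechst33342, BioTracker Green Microtubule Cytoskeleton Dye, MitoTracker Red and Annexin V Alexa Fluor 680, then imaged on a CQ1 microscope at 37°C and 5% CO2 after compound addition. CellPathfinder machine-learning gating split cells into Hoechst high-intensity objects or normal cells. Normal cells were split into healthy, pyknosed or fragmented nuclei, and pyknosed cells into mitotic or apoptotic. Tubulin, mitochondrial-mass and membrane-permeability phenotypes are per cents of healthy-nucleus cells.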

[1] = 12 h, 1 µM, compound concentration 1 uM, replicate 1
[2] = 12 h, 1 µM, compound concentration 1 uM, replicate 2
[3] = 12 h, 10 µM, compound concentration 10 uM, replicate 1
[4] = 12 h, 10 µM, compound concentration 10 uM, replicate 2
[5] = 24 h, 1 µM, compound concentration 1 uM, replicate 1
[6] = 24 h, 1 µM, compound concentration 1 uM, replicate 2
[7] = 24 h, 10 µM, compound concentration 10 uM, replicate 1
[8] = 24 h, 10 µM, compound concentration 10 uM, replicate 2
[9] = 48 h, 1 µM, compound concentration 1 uM, replicate 1
[10] = 48 h, 1 µM, compound concentration 1 uM, replicate 2
[11] = 48 h, 10 µM, compound concentration 10 uM, replicate 1
[12] = 48 h, 10 µM, compound concentration 10 uM, replicate 2

O=C(O)c1cc2ccccc2c(Cc2c(O)c(C(=O)O)cc3ccccc23)c1O [PAMOIC ACID]
Population Apoptotic (%) [1]: 30%
Population Fragmented Nuclei (%) [1]: 9%
Population Healthy Nuclei (%) [1]: 77%
Population Hoechst High Intensity Objects (%) [1]: 7%
Population Membrane Permeable-Phenotype (%) [1]: 0%
Population Mitochondria Different-Phenotype (%) [1]: 38%
Population Mitotic Cells (%) [1]: 69%
Population Normal (%) [1]: 92%
Population Pyknosed Nuclei (%) [1]: 12%
Population Tubulin-Different-Phenotype (%) [1]: 23%
Total Cell Count [1]: 432
Population Apoptotic (%) [2]: 58%
Population Fragmented Nuclei (%) [2]: 7%
Population Hoechst High Intensity Objects (%) [2]: 6%
Population Mitochondria Different-Phenotype (%) [2]: 60%
Population Mitotic Cells (%) [2]: 41%
Population Normal (%) [2]: 93%
Population Pyknosed Nuclei (%) [2]: 15%
Population Tubulin-Different-Phenotype (%) [2]: 21%
Total Cell Count [2]: 303
Population Apoptotic (%) [3]: 34%
Population Fragmented Nuclei (%) [3]: 8%
Population Healthy Nuclei (%) [3]: 79%
Population Hoechst High Intensity Objects (%) [3]: 8%
Population Membrane Permeable-Phenotype (%) [3]: 0%
Population Mitochondria Different-Phenotype (%) [3]: 44%
Population Mitotic Cells (%) [3]: 65%
Population Normal (%) [3]: 91%
Population Pyknosed Nuclei (%) [3]: 12%
Population Tubulin-Different-Phenotype (%) [3]: 34%
Total Cell Count [3]: 446
Population Apoptotic (%) [4]: 52%
Population Fragmented Nuclei (%) [4]: 4%
Population Healthy Nuclei (%) [4]: 81%
Population Mitochondria Different-Phenotype (%) [4]: 55%
Population Mitotic Cells (%) [4]: 47%
Population Pyknosed Nuclei (%) [4]: 13%
Population Tubulin-Different-Phenotype (%) [4]: 26%
Total Cell Count [4]: 275
Population Apoptotic (%) [5]: 29%
Population Fragmented Nuclei (%) [5]: 8%
Population Healthy Nuclei (%) [5]: 78%
Population Hoechst High Intensity Objects (%) [5]: 6%
Population Membrane Permeable-Phenotype (%) [5]: 1%
Population Mitochondria Different-Phenotype (%) [5]: 22%
Population Mitotic Cells (%) [5]: 70%
Population Normal (%) [5]: 93%
Population Pyknosed Nuclei (%) [5]: 12%
Population Tubulin-Different-Phenotype (%) [5]: 16%
Total Cell Count [5]: 559
Population Apoptotic (%) [6]: 40%
Population Fragmented Nuclei (%) [6]: 5%
Population Healthy Nuclei (%) [6]: 86%
Population Membrane Permeable-Phenotype (%) [6]: 0%
Population Mitochondria Different-Phenotype (%) [6]: 39%
Population Mitotic Cells (%) [6]: 59%
Population Pyknosed Nuclei (%) [6]: 7%
Total Cell Count [6]: 378
Population Apoptotic (%) [7]: 29%
Population Fragmented Nuclei (%) [7]: 9%
Population Healthy Nuclei (%) [7]: 75%
Population Hoechst High Intensity Objects (%) [7]: 5%
Population Membrane Permeable-Phenotype (%) [7]: 0%
Population Mitochondria Different-Phenotype (%) [7]: 27%
Population Mitotic Cells (%) [7]: 70%
Population Normal (%) [7]: 94%
Population Pyknosed Nuclei (%) [7]: 14%
Population Tubulin-Different-Phenotype (%) [7]: 22%
Total Cell Count [7]: 592
Population Apoptotic (%) [8]: 41%
Population Fragmented Nuclei (%) [8]: 5%
Population Healthy Nuclei (%) [8]: 79%
Population Hoechst High Intensity Objects (%) [8]: 7%
Population Mitochondria Different-Phenotype (%) [8]: 43%
Population Mitotic Cells (%) [8]: 58%
Population Normal (%) [8]: 92%
Population Pyknosed Nuclei (%) [8]: 15%
Population Tubulin-Different-Phenotype (%) [8]: 18%
Total Cell Count [8]: 365
Population Apoptotic (%) [9]: 18%
Population Fragmented Nuclei (%) [9]: 11%
Population Healthy Nuclei (%) [9]: 81%
Population Hoechst High Intensity Objects (%) [9]: 2%
Population Membrane Permeable-Phenotype (%) [9]: 1%
Population Mitochondria Different-Phenotype (%) [9]: 13%
Population Mitotic Cells (%) [9]: 81%
Population Normal (%) [9]: 97%
Population Pyknosed Nuclei (%) [9]: 7%
Population Tubulin-Different-Phenotype (%) [9]: 10%
Total Cell Count [9]: 998
Population Apoptotic (%) [10]: 48%
Population Fragmented Nuclei (%) [10]: 8%
Population Healthy Nuclei (%) [10]: 84%
Population Hoechst High Intensity Objects (%) [10]: 7%
Population Membrane Permeable-Phenotype (%) [10]: 0%
Population Mitochondria Different-Phenotype (%) [10]: 27%
Population Mitotic Cells (%) [10]: 51%
Population Normal (%) [10]: 92%
Population Pyknosed Nuclei (%) [10]: 6%
Population Tubulin-Different-Phenotype (%) [10]: 11%
Total Cell Count [10]: 494
Population Apoptotic (%) [11]: 24%
Population Fragmented Nuclei (%) [11]: 13%
Population Healthy Nuclei (%) [11]: 79%
Population Hoechst High Intensity Objects (%) [11]: 3%
Population Membrane Permeable-Phenotype (%) [11]: 0%
Population Mitochondria Different-Phenotype (%) [11]: 18%
Population Mitotic Cells (%) [11]: 75%
Population Normal (%) [11]: 96%
Population Pyknosed Nuclei (%) [11]: 7%
Population Tubulin-Different-Phenotype (%) [11]: 10%
Total Cell Count [11]: 879
Population Apoptotic (%) [12]: 36%
Population Fragmented Nuclei (%) [12]: 11%
Population Healthy Nuclei (%) [12]: 82%
Population Hoechst High Intensity Objects (%) [12]: 7%
Population Mitochondria Different-Phenotype (%) [12]: 27%
Population Mitotic Cells (%) [12]: 64%
Population Normal (%) [12]: 92%
Population Pyknosed Nuclei (%) [12]: 5%
Population Tubulin-Different-Phenotype (%) [12]: 12%
Total Cell Count [12]: 517
